# Screening results (PubChem)
# SDO1 yeast rescue = growth rescue of sdo1-depleted yeast, primary screen, S. cerevisiae, bone marrow failure model; S. cerevisiae sdo1-depleted JHY4D growth rescue, OD600 30 h; hits give high values; pdr5 snq2 efflux-pump mutant strain; z-score at 10 µM; hit rate 0.21% among 140,000; AID 817, 2007;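 active = z-score above 3 at both the 24 hr and the 30 hr optical density reads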
# Measles CPE = compounds protecting cells from measles virus cytopathic effect, primary screen, measles RdRp inhibitor project, single point, MLSMR library, absorbance; hit rate 1.5% among 140,000; Measles virus-infected cells, CPE protection; protection (pct of control), % at 4 µM; in the data active = protection mostly above about 24%, no sharp cut-off; inactive = mostly below about 26%
# sEH inh = soluble epoxide hydrolase inhibitors, primary screen, biochemical, human sEH. hit rate 0.34% among 91,000. AID 707, 2007. Bifunctional epoxide hydrolase 2 (Homo sapiens), P34913. recombinant human sEH enzymatic activity assay. inhibition, % at 2 µM; in the data active = inhibition above about 80%
# Target sequence (P34913 whole entry, looked up): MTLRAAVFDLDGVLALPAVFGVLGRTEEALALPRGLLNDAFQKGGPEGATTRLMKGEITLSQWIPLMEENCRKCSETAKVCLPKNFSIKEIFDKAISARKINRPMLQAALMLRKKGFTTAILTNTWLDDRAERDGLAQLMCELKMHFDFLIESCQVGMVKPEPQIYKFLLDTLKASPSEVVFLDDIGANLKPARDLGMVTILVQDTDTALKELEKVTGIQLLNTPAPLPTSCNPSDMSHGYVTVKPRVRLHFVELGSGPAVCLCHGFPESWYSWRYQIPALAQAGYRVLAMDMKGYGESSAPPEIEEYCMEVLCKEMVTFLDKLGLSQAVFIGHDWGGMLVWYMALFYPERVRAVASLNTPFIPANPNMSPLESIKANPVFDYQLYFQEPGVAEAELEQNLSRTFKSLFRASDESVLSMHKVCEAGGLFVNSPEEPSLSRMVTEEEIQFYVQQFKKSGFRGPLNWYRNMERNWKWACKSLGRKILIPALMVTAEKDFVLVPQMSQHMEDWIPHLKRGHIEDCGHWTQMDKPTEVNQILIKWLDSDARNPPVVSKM
# Yeast life ext = compounds extending yeast replicative lifespan, primary screen, S. cerevisiae, OD615; S. cerevisiae growth with nicotinamide; deaD strain in restrictive glucose medium; inhibition of the nicotinamide effect, % at 10 µM; hit rate 0.68% among 130,000; AID 775, 2007;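 active = inhibition above a set limit, placed 3 SD over the median of all compounds, cut at about 26% in these data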
#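 Material: Modified budding yeast, DeaD strain | Medium: Restrictive glucose medium | Probe or stimulus: 1.5 mM nicotinamide | Dosing: Single dose 10 µM compound, 0.25% DMSO | Times: 48 h at 30 °C | Technique: OD615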
# Yeast growth inh = growth inhibitors of yeast BB579 in restrictive medium, primary screen, yeast lifespan-shortening project, S. cerevisiae; OD615, 48 h; inhibition, % at 10 µM; hit rate 0.51% among 140,000;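 active = inhibition above a set limit, 3 SD over the mean compound inhibition, cut at about 44% in these data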
#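 Assay system – yeast BB579 (DeaD) · Dosing – single compound dose of 10 µM, 0.25% DMSO final · Detection – OD615 turbidity measurement · Buffer or medium – CSMM-D restrictive synthetic medium containing dextrose (glucose) · Benchmarks – positive control amphotericin B 10 µg/mL · Incubation – 48 h exposure, 30 °C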
# sEH activator = soluble epoxide hydrolase activators, primary screen, biochemical, human sEH. activation, % at 2 µM. Bifunctional epoxide hydrolase 2 (Homo sapiens), P34913. hit rate 0.04% among 91,000. purified human sEH enzymatic activity, activator screen; in the data active = activation above about 37%
# sdo1 rescue conf = SDO1-depleted yeast growth rescue, concentration-response, diseases of bone marrow failure, JHY4D, OD600 | AID 949, 2007 | OD recovery (no concentration beside the values) | shares compounds with SDO1 yeast rescue | hit rate 44% among 440 | S. cerevisiae JHY4D (SDO1-depleted) growth rescue, 30 h; hits give high values; efflux-deficient strain, SNQ2 and PDR5 mutated;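 active = yeast growth recovered at 30 hours, either rising with dose fitted slope above 0.001 or with average optical density gain above 0.07, some results past the limit were not filed as active; inactive = growth falling with dose or no effect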
# Hits are given with their value; n = inactive; x = no result given. Compounds with a hit are over-represented: about 3% of the library has one in this group of screens.
SMILES,SDO1 yeast rescue,Measles CPE,sEH inh,Yeast life ext,Yeast growth inh,sEH activator,sdo1 rescue conf
Cc1c(C#N)c2ncn(CCCN(C)C)c(=O)c2n1-c1ccccc1,3.58,n,n,n,n,n,0.102
CCOc1ccc(C(=O)NC(=S)NCc2cccnc2)cc1,n,n,x,n,n,x,0.105
Cn1c(CSCc2ccc(F)cc2)nnc1SCC(=O)N1CCN(c2ccccc2)CC1,n,n,n,n,n,n,x
COc1cc(OC)cc(-c2nnc(SCC(=O)N3CCOCC3)o2)c1,3.7,n,n,n,n,n,0.072
CSc1nsc(SC)c1C(=O)N1CCN(S(=O)(=O)c2ccc(C)cc2)C1C (stereo not drawn),3.9,n,n,n,n,n,n
O=C(Cc1coc(-c2ccc(F)cc2)n1)Nc1ccccc1,3.22,n,x,n,n,x,n
COc1cccc(NC(=O)Nc2ccc3c(c2)nnn3C)c1,n,n,n,x,n,n,0.079
CCOC(=O)c1sc(=S)n(-c2cccc(C(F)(F)F)c2)c1SC,n,n,n,n,n,n,x
CCOc1ccc(NC(=O)c2ccncc2)cc1,4.08,n,n,n,n,n,n
CC1=C(C(=O)NCc2ccc3c(c2)OCO3)C2(CCC(C)CC2)OC1=O (stereo not drawn),n,n,x,n,n,x,n
CCOC(=O)c1oc2ccccc2c1NC(=O)c1cccc(OC)c1OC,n,n,n,n,n,n,0.0947
CCC(C)[C@@H](NC(=O)OC(C)(C)C)c1nnc(S(=O)(=O)Cc2cccc(C)c2)o1 (stereo partly drawn),5.6,n,n,n,n,n,0.11
O=C(COc1ccccc1C(=O)N/N=C\c1ccc(O)c(O)c1)N/N=C/c1ccc(O)c(O)c1,n,n,n,n,n,n,n
COc1ccc2c(c1)CCc1c(C(=O)NCCc3ccc(OC)c(OC)c3)noc1-2,n,n,n,n,n,n,n
CCOC(=O)c1c(NC(=O)CSc2nncs2)sc(C)c1C,n,n,n,n,n,n,n
O=C1CC(c2cccc(Cl)c2)CC(O)=C1C=NCCCO (stereo not drawn),n,n,n,n,n,n,x
Cc1ccccc1-n1c(SCc2csc(Nc3ccccc3)n2)nnc1-c1cccnc1,n,n,x,n,n,x,x
COc1cc2c(cc1NC(=O)CN(C)Cc1ccc(OC)c(OC)c1)oc1ccccc12,n,n,x,n,n,x,x
Cc1ccc(S(=O)(=O)N2CCCCC2)cc1NC(=O)COC(=O)Cc1c(F)cccc1Cl,16.9,n,x,n,n,x,0.0896
CCn1c(SCC(=O)Nc2ncc(C(F)(F)F)cc2Cl)nnc1-c1cccc(C)c1,n,n,x,n,n,x,x
Nc1c(N2CCOCC2)cc(Cl)c2nonc12,6,n,n,n,n,n,n
COc1ccc(CCN=C(N)NS(=O)(=O)c2ccc3ccccc3c2)cc1,n,n,x,n,n,x,x
CCc1ccc(-c2ccc(C(=O)C(F)(F)F)[nH]2)cc1,n,n,n,n,n,n,x
COC(=O)c1c(C)[nH]c(C(=O)/C=C/c2cccc(Cl)c2)c1C,10.8,n,x,n,n,x,n
COc1cc(/C=N/NC(=O)CCC(=O)NCc2ccccc2)cc(OC)c1OC,4.48,n,x,n,n,x,0.0945
SMILES,SDO1 yeast rescue,Measles CPE,sEH inh,Yeast life ext,Yeast growth inh,sEH activator,sdo1 rescue conf
COc1ccc(C2C(C(=O)N3CCOCC3)=C(C)NC3=C2C(=O)CC(C)(C)C3)c(OC)c1 (stereo not drawn),8.21,n,n,n,n,n,n
COC(=O)C1C(=O)OC(C)(C)C1C(C)C(=O)c1ccccc1 (stereo not drawn),4.85,n,n,n,n,n,n
CCC(C(=O)N1CCc2cc(OC)c(OC)cc2C1)c1ccccc1 (stereo not drawn),n,n,n,n,n,n,x
Cc1cc(C)c(N=Cc2c(O)n(-c3nccs3)c(=O)c3ccccc23)c(C)c1,n,n,x,n,n,x,x
CC(=O)c1cnn(-c2cc(Oc3cccc(C)c3)ncn2)c1C,6.88,51.0,n,n,n,n,n
COc1ccc(-c2noc(CCC(=O)N(C)c3cccc(C)c3)n2)cc1,4.31,n,n,n,n,n,n
COc1cccc(C(=O)N2CCN(S(=O)(=O)Cc3ccccc3)CC2)c1OC,n,n,n,x,n,n,x
CCOC(=O)C(NC(=O)OC(C)C)(Nc1nccs1)C(F)(F)F (stereo not drawn),13,n,n,n,n,n,0.088
O=C(Nc1ccc(Cl)c(C(F)(F)F)c1)NC1CC2CCCC(C1)N2C1CC1 (stereo not drawn),x,x,n,x,x,n,x
CCOC(=O)C1=C(C)NC(C)=C(C(=O)OCC)C1c1sccc1C,n,n,n,n,n,n,x
O=C(Nc1cc([N+](=O)[O-])ccc1Cl)C(Sc1ccccc1)c1ccccc1 (stereo not drawn),11,n,x,n,n,x,n
O=C(c1cccc(F)c1)N1CCCC(C(=O)N2CCCC2)C1 (stereo not drawn),n,n,n,n,n,n,0.083
CCn1nnnc1SCC(=O)c1ccc2c(c1)OCCO2,10.2,n,n,n,n,n,n
Cc1csc(NC(=O)C(F)(F)F)n1,n,n,x,n,n,x,x
COc1cc(/C=N/NC(=O)CCc2ccccc2)ccc1O,n,n,n,n,n,n,x
Cc1nc2nc(C)c(CCC(=O)NC(C)c3ccc4c(c3)OCCO4)c(C)n2n1 (stereo not drawn),n,n,n,n,n,n,n
CCN(CC)S(=O)(=O)c1ccc(NC2c3ncccc3C(=O)N2Cc2ccccc2)cc1 (stereo not drawn),10.3,n,n,n,n,n,n
CC(C)n1c(SCC(=O)NCc2ccco2)nc2c1c(=O)n(C)c(=O)n2C,n,n,n,n,n,n,x
COc1cc(/C=N/NC(=S)N/N=C/c2cc(OC)c(OC)c(OC)c2)cc(OC)c1OC,3.01,n,x,n,n,x,n
COc1ccc(NC(=O)CN2CCN(C3c4ccccc4-c4ccccc43)CC2)cc1,n,n,n,n,n,n,x
O=S(=O)(Nc1cccnc1)c1ccc(Cl)c(C(F)(F)F)c1,9.6,n,n,n,n,n,n
O=C(COc1ncnc2ccccc12)Nc1cccc(S(=O)(=O)N2CCOCC2)c1,3.64,n,x,n,n,x,n
Cc1cccc(NC(=O)C2(c3ccc([N+](=O)[O-])cc3)CCCC2)c1,6.45,n,n,n,n,n,n
N#Cc1ccc(NC(=O)COC(=O)CCNS(=O)(=O)c2ccccc2)cc1,n,n,x,n,n,x,x
COc1ccc(C(O)c2nc3ccccc3s2)cc1 (stereo not drawn),10,n,n,n,n,n,n
